Assay outcomes deposited in PubChem by several laboratories.
Hits are enriched below; roughly 4.8% of the tested compounds scored in any of these assays.
UCH37 DUB inh: inhibitors of human deubiquitinating enzyme UCH37; actives 0.33% (n = 330,000); inhibition, % (test concentration not listed); AID 588478; purified proteasome/UCH37, Ub-AMC cleavage fluorescence;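 active = mean inhibition over replicate wells above about 20%, limit read from the data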;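 also: 0% = compound-free wells with enzyme and 100% = wells lacking proteasome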
Target sequence (Q9Y5K5 whole entry, looked up): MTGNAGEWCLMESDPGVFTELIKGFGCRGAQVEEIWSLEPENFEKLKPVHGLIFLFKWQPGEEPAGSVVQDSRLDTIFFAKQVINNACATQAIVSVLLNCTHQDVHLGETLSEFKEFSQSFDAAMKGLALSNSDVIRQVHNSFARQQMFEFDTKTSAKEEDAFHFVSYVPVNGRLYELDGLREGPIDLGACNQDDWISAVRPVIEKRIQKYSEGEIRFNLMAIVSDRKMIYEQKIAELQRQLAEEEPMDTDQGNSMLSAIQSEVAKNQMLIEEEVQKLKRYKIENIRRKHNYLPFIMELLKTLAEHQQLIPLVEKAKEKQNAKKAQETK
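Material: human UCH37 enzyme supplied as purified proteasome complex. Measure: % inhibition of Ub-AMC cleavage fluorescence. Medium: pH 7.4 Tris-HCl (50 mM) with ovalbumin, ATP-MgCl2, DTT. Times: 30 min preincubation with enzyme, 25 min cleavage at room temperature. Detection: AMC fluorescence intensity at 355/460 nm.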
PAFAH1B2 inh: blocks human PAF acetylhydrolase 1b catalytic subunit 2 | AID 492953 | inhibition, % at 3.39 µM | recombinant PAFAH1B2, FP-rhodamine activity probe, fluorescence polarization | P68402 | actives 1.2% (n = 340,000);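 active = inhibition above the mean of all tested compounds plus 3 SD, cut at about 24% in these data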;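 also: 0% = enzyme with DMSO and 100% = wells lacking PAFAH1B2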
Target sequence (P68402 whole entry, looked up): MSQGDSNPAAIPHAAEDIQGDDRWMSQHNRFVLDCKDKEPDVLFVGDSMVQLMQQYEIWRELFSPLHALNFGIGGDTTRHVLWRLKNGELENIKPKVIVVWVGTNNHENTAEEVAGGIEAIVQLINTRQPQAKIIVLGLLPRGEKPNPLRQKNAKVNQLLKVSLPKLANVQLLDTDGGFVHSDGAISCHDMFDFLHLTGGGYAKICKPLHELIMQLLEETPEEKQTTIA
PAFAH2 inh: inhibitors of human PAFAH2. recombinant PAFAH2, FP-rhodamine activity probe, fluorescence polarization. inhibition, % at 3.39 µM. actives 0.99% (n = 340,000). AID 492956;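 active = inhibition above the mean over all tested compounds plus 3 SD, cut at about 30% in these data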;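 also: inhibitors block probe labeling of enzyme so polarization drops; 0% = enzyme with DMSO and 100% = wells lacking PAFAH2 protein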
pPAFAH inh: inhibitors of human plasma PAF acetylhydrolase (pPAFAH); Q13093; recombinant pPAFAH, FP-rhodamine probe fluorescence polarization; inhibition, % at 3.39 µM; actives 1.5% (n = 330,000); AID 463082;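 active = inhibition above the mean inhibition across the screen plus 3 SD, cut at about 25% in these data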;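 also: inhibitors block binding of the rhodamine activity-based probe so polarization drops; 0% = enzyme with DMSO and 100% = wells lacking pPAFAH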
PAFAH1B3 inh: PAFAH1B3 (human) inhibition | Q15102 | recombinant PAFAH1B3, FP-rhodamine probe, fluorescence polarization | actives 0.28% (n = 340,000) | inhibition, % at 3.39 µM | AID 492972;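 active = inhibition above the screen-wide average of all tested compounds plus 3 SD, cut at about 25% in these data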;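 also: 0% = enzyme with DMSO only and 100% = wells lacking PAFAH1B3 protein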
GRIN3A LBD mod: modulators (binders) of human NR3A ligand-binding domain | NR3A LBD differential scanning fluorimetry, Tm shift; 0% = protein alone, 100% = glycine-bound protein | Tm shift relative to glycine control, % at 25 µM | actives 2.5% (n = 340,000);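 active = melting temperature shift of at least 10% of the positive control shift, at one fixed dose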
* hit, by the source's call; / = no result given.

SMILES	UCH37 DUB inh	PAFAH1B2 inh	PAFAH2 inh	pPAFAH inh	PAFAH1B3 inh	GRIN3A LBD mod
Cc1cc([N+](=O)[O-])ccc1-c1ccc(C=NNC(=O)c2ccc(Br)o2)o1	8	/	/	/	/	/
COc1ccc(CNC(=O)C2(CC3CC(c4ccccc4)=NO3)CCN(C(=O)Cc3ccc(F)cc3)CC2)cc1 (stereo not given)	1	6	4	-3	-12	-8
CC(C)C(C(=O)NCC1CCCO1)N(Cc1ccco1)C(=O)CNS(=O)(=O)c1ccc(F)cc1 (stereo not given)	2	2	22	34*	7	2
COc1cc(/C=C/C(=O)OCC(=O)Nc2cccc(F)c2)ccc1O	-6	2	93*	28*	11	-2
COC(=O)c1ccccc1NC(=O)CSc1nnc(C(CO)NC(=O)c2ccccc2Cl)n1C (stereo not given)	2	3	7	3	3	-1
O=C(COC(=O)c1ccccn1)Nc1cccc(Cl)c1	3	-2	-2	-1	4	1
Cc1c(Cl)c([N+](=O)[O-])nn1CCCC(=O)Nc1cc(Oc2ccccc2)cc([N+](=O)[O-])c1	3	-5	-2	4	1	18*
COCc1c(C(=O)NN=C(C)c2ccccc2)nnn1-c1nonc1N	2	/	/	/	/	/
C/C(=N\NC(=O)c1csc(C)c1C)c1ccc(C)s1	/	4	0	1	6	15*
O=C(Cn1ccc(C(F)(F)F)n1)NN=Cc1cccs1	2	/	/	/	/	/
O=C(NNC(=O)c1ccncc1)Nc1ccc(Br)cc1	3	0	-1	/	6	14*
CC(=NNC(=O)c1ccncc1)c1ccc(NC(=O)c2ccc(Cl)cc2)cc1	-7	/	/	/	/	/
CN(c1cccc(NC(=O)CSc2ccc(Cl)cc2)c1)S(C)(=O)=O	3	49*	10	29*	-1	-8
COc1ccc(CNC(=O)COC(=O)/C=C/c2cccc(Br)c2)cc1OC	0	6	5	9	9	4
O=C(NC(=S)Nc1ccc(Cl)cc1)c1ccccc1	2	1	11	4	7	1
COc1cc(/C=N/Nc2ccccc2[N+](=O)[O-])ccc1OC(=O)c1ccccc1F	/	0	-9	3	-2	1
CCCc1nc2ccccc2c(=O)n1N=Cc1ccc(O)cc1O	1	/	/	/	/	/
CCOc1ccc(-c2n[nH]c(C)c2Oc2ccccc2OC)c(O)c1	3	-6	2	11	14	-6
O=C(CN1CCCCCC1)NN=Cc1cccc(Cl)c1	5	/	/	/	/	/
NC(=S)NN=Cc1ccc(-n2nncc2-c2ccc(Cl)cc2)cc1	6	/	/	/	/	/
COc1ccc2c3c([nH]c2c1)[C@H]1C[C@H]2[C@H](C[C@@H](O)[C@H](OC)[C@H]2C(=O)O)CN1CC3	3	-3	-75	2	4	3
Cc1ccc(Br)cc1S(=O)(=O)Nc1cccnc1	1	8	4	/	10	0
COc1ccc(/C=C2/SC(=O)N(CCC(=O)Nc3ccc(S(=O)(=O)Nc4nccs4)cc3)C2=O)cc1	/	-32	-52	-1	-71	6
CCN(CC)S(=O)(=O)c1cccc(C(=O)NN=Cc2ccccn2)c1	1	/	/	/	/	/
CC(=NNc1cc(C)nc(NCc2ccccc2)n1)c1cccc([N+](=O)[O-])c1	9	/	/	/	/	/
SMILES	UCH37 DUB inh	PAFAH1B2 inh	PAFAH2 inh	pPAFAH inh	PAFAH1B3 inh	GRIN3A LBD mod
Oc1c(Br)cc(Br)cc1C=NN1CCN(Cc2ccccc2)CC1	8	/	/	/	/	/
NC(=NO)c1ccc(NC(=O)c2cccs2)cc1	3	/	/	/	/	/
CC(=O)c1sc(NN=C2CC3CCC2(C)C3(C)C)nc1C (stereo not given)	-3	/	/	/	/	/
Cc1ccc(CS(=O)(=O)CC(C)(O)c2ccc(Cl)cc2)cc1 (stereo not given)	4	27*	-1	8	-8	1
CCOC(=O)NC(NC(=S)Nc1ccc(OCC)cc1)C(Cl)(Cl)Cl (stereo not given)	-1	1	4	1	5	-4
CC(C)(C)C(=O)NCCN1CCN(C(=O)C(C)(C)C)CC1	3	6	2	6	0	673*
CCOC(=O)c1oc2ccccc2c1CSc1nnnn1-c1ccccc1	-3	7	2	26*	15	0
Oc1ccccc1Nc1nc(-c2ccccc2O)nc2ccccc12	-1	-3	1	/	7	28*
Cc1ccc(-c2nc(N/N=C/c3cccc([N+](=O)[O-])c3)c3ccccc3n2)cc1	/	-4	0	2	0	163*
O=C(Nc1ccc(Nc2ccccc2)cc1)c1ccc(Cl)c([N+](=O)[O-])c1	5	-2	-2	15	10	24*
CC(C)(C)c1ccc(-c2cc(C(=O)NNC(=O)Nc3ccccc3)c3ccccc3n2)cc1	1	-10	-45	-38	-30	12*
CCOC(=O)C[C@H]1c2ccccc2S(=O)(=O)N1Cc1ccc(Cl)cc1	-1	10	5	3	6	13*
CSCCC(NS(=O)(=O)c1cccc(C(F)(F)F)c1)C(=O)Nc1ccccc1N1CCCC1 (stereo not given)	0	26*	6	10	3	-1
O=C(Nc1cccc([N+](=O)[O-])c1)c1ccc2nc(N3C(=O)CCC3=O)sc2c1	0	-3	-14	-8	-7	-2
COc1cc(C(=O)NCC(=O)NN=Cc2ccco2)cc(OC)c1OC	1	/	/	/	/	/
C[C@H](CO)N1C[C@H](C)[C@@H](CN(C)S(=O)(=O)c2ccc(F)cc2)Oc2ccc(NC(=O)Nc3ccc(C(F)(F)F)cc3)cc2C1=O	/	-55	-77	-31	-80	11*
COC(=O)C(C=NOCc1ccc([N+](=O)[O-])cc1)NC(=O)c1ccccc1 (stereo not given)	-4	/	/	/	/	/
N#CC(C(=O)C1CCCCC1)c1nc2ccccc2[nH]1 (stereo not given)	3	7	13	9	10	-4
Nc1ccc(C(=O)N/N=C/c2cn(Cc3cccc(F)c3)c3ccccc23)cc1	/	9	-8	/	16	18*
O=[N+]([O-])c1ccc(O)c(C=NNc2ccccc2Cl)c1	5	/	/	/	/	/
COc1ccccc1NC(=O)c1cc2ccccc2o/c1=N\O	/	3	-3	0	7	-7
Cc1n[nH]c(=O)nc1NN=Cc1ccc(O)c([N+](=O)[O-])c1	21*	/	/	/	/	/
Cc1ccc(C(=O)Nc2cccc(C(F)(F)F)c2)cc1NC(=O)c1csc(-c2ccncc2)n1	3	-6	-14	-5	-4	5
COc1cc2nc(NC(=O)c3ccccc3)sc(=O)c2cc1OC	-1	0	13	/	0	42*
Cc1ccc(C=NNC(=O)CSCc2ccc(Cl)cc2)cc1	0	/	/	/	/	/
COc1ccc(Nc2nc(-c3cc4cccc(OC)c4oc3=O)cs2)cc1	3	0	-2	12	-2	16*
